Measured values from ChEMBL document CHEMBL5661977, “BI 6727, a Polo-like kinase inhibitor with improved pharmacokinetic profile and broad antitumor activity” (Clin Cancer Res, 2009).
pEC50: −log10 of the molar value. Activity calls are given as the source filed them. The rule behind the calls is not given here.

Experiments:
[1] = system: HL-60; assay: Antimitotic activity against human HL-60 cells assessed as inhibition of cell proliferation incubated for 72 hrs by Alamar blue based fluorescence spectrophotometric analysis; assay type: functional; details: HL-60, 72 h
Outline: (§1)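 Cancer cell lines were cultured per supplier instructions and exposed to various inhibitor concentrations for 72 h. Growth was read as Alamar blue conversion by fluorescence. EC50 (50% growth inhibition) was extrapolated from the dose-response curve fit.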

[2] = system: HCT-116; assay: Antitumor activity against human HCT-116 cells xenografted in BomTac:NMRI-Foxn1nu mouse assessed as mitotic index in small intestine at 40 mg/kg, iv; assay type: functional, organism-based
Outline: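 Female nude mice bore s.c. HCT 116 tumors (~200 mm³) and received a single i.v. 40 mg/kg dose or vehicle (n=3 per group per time). Tumor, small intestine and large intestine were taken at 6, 24 and 48 h. Frozen sections were stained for pSer10 histone H3 (immunoperoxidase) or by TUNEL. Positive area was calculated as % of tumor cell area; Student's t test.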

[3] = AUC (0 to 24 hrs) in human HCT-116 cells xenografted in BomTac:NMRI-Foxn1nu mouse at 25 mg/kg, iv administered twice a week upto 6 weeks by HPLC-MS/MS analysis; assay type: ADME, organism-based; details: in vivo, 1008 h
[4] = AUC (0 to 24 hrs) in human HCT-116 cells xenografted in BomTac:NMRI-Foxn1nu mouse at 25 mg/kg, po administered twice a week upto 6 weeks by HPLC-MS/MS analysis; assay type: ADME, organism-based; details: in vivo, 1008 h
[5] = system: NCI-H460; assay: Antitumor activity against human NCI-H460 cells xenografted in BomTac:NMRI-Foxn1nu mouse assessed as T/C at 10 mg/kg, po administered daily upto 6 weeks relative to control; assay type: functional
Outline: (§2)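 Female nude mice bore s.c. HCT 116 (2×10^6 cells), NCI-H460 (1×10^6 cells) or serially transplanted CXB1 tumor pieces. At ~50–100 mm³, mice were randomized into groups of 10 and dosed i.v. (0.1 N HCl/saline) or by gavage (0.5% hydroxyethyl-cellulose) at 10 mL/kg. Calipers read thrice weekly, volume = length×width²×π/6. T/C from median volumes on the last day.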

[6] = Volume of distribution at steady state in Wistar rat at 10 mg/kg, iv by HPLC-MS/MS analysis; assay type: ADME, organism-based; details: in vivo, read-out: Vdss
Outline: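 Male Wistar Crl:WI (Han) rats, n = 4, given a single 5-min i.v. infusion. BI 6727 measured in EDTA plasma at various times after the infusion started, by HPLC-MS/MS with internal standard. Parameters came from noncompartmental analysis. Terminal half-life was taken from the last two time points after i.v. dosing.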

[7] = AUC (0 to 24 hrs) in human NCI-H460 cells xenografted in BomTac:NMRI-Foxn1nu mouse at 70 mg/kg, po administered once a week upto 6 weeks by HPLC-MS/MS analysis; assay type: ADME, organism-based; details: in vivo, 1008 h
[8] = Drug uptake in human HCT-116 cells xenografted in BomTac:NMRI-Foxn1nu mouse plasma at 35 mg/kg, iv measured after 168 hrs by HPLC-MS/MS analysis; assay type: ADME, organism-based
Outline: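 Female nude mice bearing s.c. HCT 116 xenografts (2 × 10⁶ cells), n = 3 per time point, given a single i.v. dose. Tumor, organs and EDTA plasma collected at 1, 8, 24, 48, 96 and 168 h. Tissue extracts and plasma analysed by HPLC-MS/MS. Tissue nmol/mg converted to nmol/L assuming density 1.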

[9] = AUC (0 to infinity) in Wistar rat at 10 mg/kg, iv by HPLC-MS/MS analysis; assay type: ADME, organism-based; details: in vivo
Outline: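 Single i.v. dose: male Wistar rats (n=4) by 5-min infusion, female nude mice (n=3). EDTA plasma was sampled at various times and extracted with internal standard, NaOH, methanol/formic acid and acetonitrile. Analysis by LC-MS/MS (ESI+, C18, ammonium acetate pH 4.0/acetonitrile gradient). Noncompartmental parameters; AUC by trapezoidal rule.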

[10] = system: NCI-H460; assay: Antimitotic activity against human NCI-H460 cells assessed as histone H3 phosphoserine 10 level at 100 nmol/L incubated for 24 hrs by immunofluorescence analysis; assay type: functional, cell-based
Outline: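 NCI-H460 cells on chamber slides were treated next day for 24 h with inhibitor or 0.1% DMSO vehicle. They were fixed and permeabilized with 4% formaldehyde/Triton X-100 for 5 min at RT, then stained with anti-tubulin and anti-phospho-Ser10 histone H3 (1:500 in PBS/2% BSA) plus DAPI 0.05 µg/mL. Imaged by fluorescence microscopy.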

[11] = system: HCT-116; assay: Antitumor activity against human HCT-116 cells xenografted in BomTac:NMRI-Foxn1nu mouse assessed as T/C at 20 mg/kg, iv administered once a week upto 6 weeks relative to control; assay type: functional; outline: as §2
[12] = system: Raji; assay: Antimitotic activity against human Raji cells assessed as inhibition of cell proliferation incubated for 72 hrs by Alamar blue based fluorescence spectrophotometric analysis; assay type: functional; outline: as §1
[13] = system: Granta-519; assay: Antimitotic activity against human Granta-519 cells assessed as inhibition of cell proliferation incubated for 72 hrs by Alamar blue based fluorescence spectrophotometric analysis; assay type: functional; details: Granta-519, 72 h; outline: as §1
[14] = system: HCT-116; assay: Antitumor activity against human HCT-116 cells xenografted in BomTac:NMRI-Foxn1nu mouse assessed as tumor growth delay at 15 mg/kg, iv administered twice a week on consecutive days; assay type: functional, organism-based; details: time 7.0 day; outline: as §2
[15] = Cmax in Wistar rat at 30 mg/kg, po by HPLC-MS/MS analysis; assay type: ADME, organism-based; details: in vivo
Outline: (§3)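 Single oral gavage of BI 6727 suspended in 0.5% hydroxyethyl-cellulose (10 mL/kg) to female nude mice or male Wistar rats. EDTA plasma levels measured over time by HPLC-MS/MS with internal standard. AUC0-24 by trapezoidal rule. Parameters from noncompartmental analysis.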

[16] = Oral bioavailability in BomTac:NMRI-Foxn1nu mouse at 50 mg/kg by HPLC-MS/MS analysis; assay type: ADME, organism-based; details: in vivo; outline: as §3
[17] = system: NCI-H460; assay: Antimitotic activity against human NCI-H460 cells assessed as increase in the sub-G1 phase at 100 nmol/L incubated for 48 hrs by PI staining based flow cytometric analysis; assay type: functional, cell-based
Outline: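 Log-phase NCI-H460 cells were treated with 0.1% DMSO or inhibitor (dose series for 24 h; 100 nmol/L time course at 0, 24, 48, 72 h). Cells were fixed in 80% ethanol, permeabilized with 0.25% Triton X-100 for 5 min, then given 0.1% RNase plus 10 µg/mL propidium iodide for 20 min at RT. DNA content was read by flow cytometry.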

[18] = Oral bioavailability in Wistar rat at 30 mg/kg by HPLC-MS/MS analysis; assay type: ADME, organism-based; details: in vivo; outline: as §3
[19] = system: HCT-116; assay: Antitumor activity against human HCT-116 cells xenografted in BomTac:NMRI-Foxn1nu mouse assessed as […] in tumor size at 20 mg/kg, iv administered twice a week on consecutive days; assay type: functional, organism-based
[20] = system: HCT-116; assay: Antitumor activity against human HCT-116 cells xenografted in BomTac:NMRI-Foxn1nu mouse assessed as tumor growth delay at 20 mg/kg, iv administered twice a week on consecutive days; assay type: functional, organism-based; outline: as §2
[21] = AUC (0 to 24 hrs) in human HCT-116 cells xenografted in BomTac:NMRI-Foxn1nu mouse at 20 mg/kg, iv administered twice a week upto 6 weeks by HPLC-MS/MS analysis; assay type: ADME, organism-based; details: in vivo, 1008 h

- pEC50 [1]: 7.49
- AUC [3]: 75 µM·h
- AUC [4]: 43 µM·h
- Vd [6]: 22 L/kg
- AUC [7]: 58 µM·h
- concentration at 168 h [8]: 8 nM
- AUC(0-inf) [9]: 30 µM·h
- pEC50 [12]: 7.43
- Cmax [15]: 2200 nM
- bioavailability [16]: 41%
- bioavailability [18]: 55%
- AUC [21]: 66 µM·h
Structure (SMILES): CC[C@@H]1C(=O)N(C)c2cnc(Nc3ccc(C(=O)N[C@H]4CC[C@H](N5CCN(CC6CC6)CC5)CC4)cc3OC)nc2N1C(C)C [VOLASERTIB]
- Activity [2]: inactive
- T/C [5]: 6%
- Activity [10]: Active
- T/C [11]: 9%
- pEC50 [13]: 7.82
- Activity [14]: Active
- Activity [17]: Active
- Activity [19]: Active
- Activity [20]: Active
